Assay outcomes from PubChem.
A selection: hits, their analogues and other compounds. The true share with any hit is near 2.3%.
SUMO1-SIM PPI – modulators of human SUMO1-mediated protein-protein interactions | P63165 | SUMO1 binding to a labelled peptide, TR-FRET, 1 h | 360,000 tested, 0.33% active | inhibition, % at 20 µM | AID 602429; in the data active = inhibition above about 37%
Rpn11 inh – blocks the human proteasome subunit Rpn11. O00487. human 26S proteasome, Ub4-pepOG fluorescence polarization; 20S core pre-blocked with epoxomicin. inhibition, % at 20 µM. 360,000 tested, 0.59% active;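 active = inhibition at 20 µM, scaled to each plate's controls, above about 33%, limit read from the data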
LMPTP block – LMPTP (human) inhibition; P24666; recombinant LMPTP-A, OMFP fluorogenic substrate, fluorescence intensity; inhibition, % at 20 µM; 360,000 tested, 0.22% active; AID 651560;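 active = compounds that cut the enzyme signal by at least half of the control window in the single-dose screen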;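 note: plate controls were DMSO wells with enzyme plus substrate for no effect and substrate without enzyme for full effect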
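material = LMPTP-A | quantity = 0.625 nM enzyme | reagent = OMFP substrate, 400 µM final | buffer or medium = Bis-Tris pH 6.0, DTT, detergent | detection = endpoint fluorescence intensity from OMFP dephosphorylation | dosing = single 20 µM dose | read-out basis = % inhibition relative to no-enzyme and uninhibited control wells | control set = no-enzyme and uninhibited controls | timing = 50 min at room temperature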
Scp-1 inhibitor – blocks human Scp-1 phosphatase activity; AID 493091; inhibition, % at 20 µM; Q9GZU7; 340,000 tested, 0.88% active; Recombinant Scp1, phosphopeptide, malachite green phosphate absorbance;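 active = inhibition above about 50% at 20 µM, limit read from the data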;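 note: plate controls were DMSO wells with enzyme for no effect and wells lacking enzyme for full effect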
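Test system: SCP-1 catalytic domain; Buffer or medium: Acidic Tris acetate buffer with magnesium and detergent; Also added: Phosphorylated 17-residue peptide substrate; Compound: single 20 µM dose, 1% DMSO; Schedule: enzyme reaction 45 min at room temperature, colour 5 min, stabilisation 30 min; Signal: Phosphate-binding colour reagent, absorbance read at 630 nm.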
DNMT1 block – DNMT1 (human) enzyme inhibition; P26358; DNMT1 molecular beacon, Hinp1I cleavage, fluorescence; inhibition (reported as % activation of signal), % at 10 µM; 360,000 tested, 0.83% active; in the data active = inhibition above about 50%
Target sequence (P26358 504-1616 limits assumed): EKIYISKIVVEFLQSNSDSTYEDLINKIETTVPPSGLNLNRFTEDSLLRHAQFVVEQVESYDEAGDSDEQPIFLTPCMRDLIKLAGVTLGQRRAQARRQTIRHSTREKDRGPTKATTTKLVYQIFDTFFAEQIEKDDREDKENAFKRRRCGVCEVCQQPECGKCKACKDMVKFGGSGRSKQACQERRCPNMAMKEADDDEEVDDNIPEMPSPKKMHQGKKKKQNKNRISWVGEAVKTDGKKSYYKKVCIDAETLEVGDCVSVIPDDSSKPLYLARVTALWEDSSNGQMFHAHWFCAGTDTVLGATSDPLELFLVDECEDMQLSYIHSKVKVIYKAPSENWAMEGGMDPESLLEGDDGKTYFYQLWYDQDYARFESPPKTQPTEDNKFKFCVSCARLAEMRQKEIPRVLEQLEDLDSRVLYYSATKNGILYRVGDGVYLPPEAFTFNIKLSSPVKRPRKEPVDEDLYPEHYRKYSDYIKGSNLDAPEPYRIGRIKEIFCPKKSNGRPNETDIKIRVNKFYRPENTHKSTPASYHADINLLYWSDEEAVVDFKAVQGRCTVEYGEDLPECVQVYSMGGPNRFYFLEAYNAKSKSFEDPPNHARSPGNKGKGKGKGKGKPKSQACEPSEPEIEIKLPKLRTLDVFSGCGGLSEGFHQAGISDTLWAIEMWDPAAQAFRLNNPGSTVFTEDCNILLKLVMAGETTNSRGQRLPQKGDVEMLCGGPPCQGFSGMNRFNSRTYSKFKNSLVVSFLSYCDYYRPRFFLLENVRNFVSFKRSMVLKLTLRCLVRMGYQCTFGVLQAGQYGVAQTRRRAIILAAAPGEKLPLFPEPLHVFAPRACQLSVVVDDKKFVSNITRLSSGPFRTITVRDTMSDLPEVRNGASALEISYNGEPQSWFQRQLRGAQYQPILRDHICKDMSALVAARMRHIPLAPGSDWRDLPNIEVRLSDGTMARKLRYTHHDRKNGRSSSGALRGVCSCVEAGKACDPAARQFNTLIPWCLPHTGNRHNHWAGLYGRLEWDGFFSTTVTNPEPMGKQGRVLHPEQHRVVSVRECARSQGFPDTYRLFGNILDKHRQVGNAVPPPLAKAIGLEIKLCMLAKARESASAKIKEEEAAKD
STEP inh – STEP (human) phosphatase inhibition; P54829; recombinant STEP, OMFP fluorogenic substrate, fluorescence; inhibition, % at 20 µM; 360,000 tested, 0.25% active; AID 588621;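 active = inhibition at 20 µM, scaled per plate between control wells, above about 37%, limit read from the data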;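 note: 0% = DMSO with enzyme and substrate and 100% = substrate only without enzyme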
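Assay system: isolated STEP enzyme. Buffer or medium: pH 6.0 Bis-Tris with DTT and Tween 20. Also added: fluorogenic phosphatase substrate OMFP at 25 µM final. Dosing: 20 µM, 1% DMSO. Timing: 20 min reaction, room temperature, in the dark. Measured by: fluorescence intensity, excitation 480 nm, emission 540 nm. Evaluation: normalized % inhibition.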
STEP inh conf – STEP (human) phosphatase inhibition, single concentration confirmation; inhibition, % at 20 µM; recombinant STEP, OMFP fluorogenic substrate, fluorescence; 520 tested, 32% active; shares compounds with STEP inh; AID 623866; call rule not given here;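 note: 0% = enzyme with substrate plus DMSO and 100% = substrate without enzyme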
Starred values were filed as active, the others as inactive; · = not tested or not shown.

SMILES	SUMO1-SIM PPI	Rpn11 inh	LMPTP block	Scp-1 inhibitor	DNMT1 block	STEP inh	STEP inh conf
COc1ccc(/C=N/NC(=O)c2nnn(-c3nonc3N)c2CN(C)c2ccccc2)cc1	-5	-1	3	-6	-6	73*	-2
CCOC(=O)c1ccccc1N/C=C1\CCCCC1=O	-13	-1	-1	-11	3	58*	1
C=CCn1c(NS(=O)(=O)c2ccccc2)c(S(=O)(=O)c2ccc(C)cc2)c2nc3ccccc3nc21	32	1	3	-8	-3	-7	·
Cc1c(C)c2ccc(OCC(=O)Nc3ccc(S(N)(=O)=O)cc3)c(C)c2oc1=O	18	12	31	45	6	46*	74*
N#CNc1nc(O)cc(=O)[nH]1	16	5	87*	49	1	98*	63*
C/C(CC(=O)Nc1ccc2c(c1)OCCO2)=N\NC(=O)COc1ccccc1C	1	-8	0	2	-2	50*	6
Cc1nnc(SCC(=O)NCc2ccco2)[nH]c1=O	9	-10	-1	18	20	2	·
CCCCc1ccc(NC(=O)CC(C)(C)C)cc1	0	-4	2	-6	9	3	·
O=C(Nc1nc2nccc(-c3ccccc3)n2n1)c1ccc(F)cc1	4	-1	1	-3	28	52*	-1
CCCc1cc(C(=O)N2CCCC(C(=O)c3cccc4ccccc34)C2)n(C)n1 (stereo unspecified)	-5	1	1	-3	-1	49*	1
O=C1CSc2cc(Cl)ccc2N1	1	-1	0	10	0	37*	16
CCOc1cc(NC(=O)C2CC2)c(OCC)cc1NC(=O)CCn1nnc2ccccc21	-1	1	0	32	11	63*	-10
O=C(COC(=O)c1ccc(Br)o1)Nc1ccc(N2CCOCC2)cc1	-1	7	-1	0	-3	-3	·
COc1ccc(OC)c(C(=O)c2ccccn2)c1	2	-4	-1	-12	-13	95*	12
O=C(NCC1CCCO1)c1cc(-c2ccc(F)cc2)no1 (stereo unspecified)	6	-6	0	-5	-2	0	·
COc1ccc(/C=C/C(=O)c2ccccc2O)cc1CN1CCOCC1	1	-6	2	-3	-6	52*	-10
COc1ccc(C(O)P(=O)(OC(C)C)OC(C)C)c(OC)c1 (stereo unspecified)	-6	-2	-1	-14	-3	-2	·
c1ccc(OCCNc2nc(NCC3CC3)nc3cc(-c4ccccc4)sc23)cc1	-3	0	5	·	-15	43*	7
O=C(COc1ccccc1Cl)Nc1ccc2c(c1)C(=O)NC2=O	1	2	-36	3	3	-1	·
Cc1nc(NC(N)=S)sc1C(=O)Nc1ccccc1	0	3	11	3	1	50*	16
C[C@H](CO)N1C[C@H](C)[C@@H](CN(C)C(=O)C2CCCCC2)OCc2cn(nn2)CCCC1=O	-4	-10	-3	·	1	1	·
CS(=O)(=O)N1CCC(Oc2ccccc2C(=O)NC2CCOC2)CC1 (stereo unspecified)	-1	-2	0	2	-7	-1	·
COc1cccc(-c2nc(NC3CCCC3)c3ccccc3n2)c1O	9	2	10	-4	-8	0	·
CN(C)N1C(N)=C(C#N)C(c2ccc(Cl)cc2)C2=C1CCCC2=O (stereo unspecified)	4	-5	-1	-9	1	1	·
CN(C)S(=O)(=O)N(Cc1ccc(Br)cc1)c1ccccc1	-2	-2	2	-11	-4	2	·
SMILES	SUMO1-SIM PPI	Rpn11 inh	LMPTP block	Scp-1 inhibitor	DNMT1 block	STEP inh	STEP inh conf
CCN(CC)c1ccc(/C=N/NC(=O)c2nnn(-c3nonc3N)c2-c2ccc(C)cc2)cc1	-8	17	1	-5	-14	0	·
O=C(O)c1ccc(NC(=O)c2ccccc2NC(=O)c2cccc(F)c2)cc1	2	-2	-2	-8	-3	68*	13
O=C(O)CC1(CC(=O)Nc2ccc(Cl)cc2C(=O)c2ccccc2)CCCC1	-1	-1	-1	-6	-1	0	·
Cc1ccc(/C=C(\NC(=O)c2ccccc2)C(=O)N2CCCCC2)cc1	1	-6	-1	-4	-3	-4	·
FC(F)(F)Oc1ccc(NC(=S)NCCCN2CCOCC2)cc1	4	-4	-2	-8	10	41*	30
COc1ccc(C(=O)Oc2ccc3ccc(=O)oc3c2)cc1	-5	4	37	9	4	74*	-8
Cc1ccc(Nc2nnc(-c3ccc4c(c3)OCO4)o2)c(C)c1	-1	12	2	-17	-2	48*	4
S=c1[nH]nc(-c2cccnc2)n1/N=C/c1ccccc1	-2	-6	0	-5	-1	49*	7
O=C(CCn1cnc(-c2ccccc2)c1-c1ccccc1)N/N=C/c1ccc(O)cc1	1	-5	-1	-6	4	-3	·
COc1cc2ccccc2cc1C(=O)NC(=S)Nc1cccc(C(=O)O)c1	9	2	2	22	1	42*	13
Clc1ccc2c(N/N=C/c3ccccc3Br)ccnc2c1	-2	5	12	6	28	7	·
CC1=C(C(=O)OC(C)C)[C@@H](c2ccc(C)o2)NC(=O)N1	3	-11	0	-7	1	120*	2
CCCc1cc(=O)[nH]c(SCC(=O)N2N=C(c3ccc(Cl)cc3)CC2c2ccco2)n1 (stereo unspecified)	6	37	2	3	-2	13	·
O=C1NC[C@H](Cc2ccccc2)N(CC2CCCCC2)C1=O	-1	-6	-2	-2	5	1	·
CC(O)C(NS(=O)(=O)c1ccc2ccccc2c1)C(=O)OCC(=O)Nc1ccccc1OC(F)F (stereo unspecified)	-4	-2	-1	-9	-6	-3	·
Cc1nc(NC(=O)C2CC2)sc1C(=O)Nc1ccccc1	-1	-6	0	-4	-2	2	·
Cn1nnnc1SCC(=O)NC(=O)c1cccc([N+](=O)[O-])c1	-30	-4	-1	-1	24	-1	·
CSc1ccccc1NC(=O)CN(C)C(=O)c1cccc(S(=O)(=O)N(C)C)c1	-10	0	4	1	2	49*	8
O=C1CC(C(=O)Nc2ccc(C(=O)O)cc2)C(c2ccccc2)O1 (stereo unspecified)	-1	-1	-2	-11	1	-5	·
